ChEMBL document CHEMBL1149311, “Synthesis and antitumor activity of methyltriazene prodrugs simultaneously releasing DNA-methylating agents and the antiresistance drug O(6)-benzylguanine” (J Med Chem, 2004)

Key:
HOP-92 = assay: Antitumor activity against human HOP92 cells; format: functional; details: for CC50: read-out: Log LC50 (the source's name) (converted); for TGI: read-out: Log TGI (converted)
Procedure, shortened: (§1)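 Tested in the NCI in vitro disease-oriented human tumor cell screen. The endpoints are IC50 (molar concentration giving 50% growth inhibition), TGI (total growth inhibition) and LC50 (50% net cell death). The maximal concentration tested was 100 μM. Subpanel values are means of several individual cell lines.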

SF-268 [1] = assay: Antitumor activity against human SF268 cells; format: functional; details: for CC50: read-out: Log LC50 (the source's name) (converted); for TGI: read-out: Log TGI (converted); procedure, shortened: as §1
OVCAR-5 = assay: Antitumor activity against human OVCAR5 cells; format: functional; details: for CC50: read-out: Log LC50 (the source's name) (converted); for TGI: read-out: Log TGI (converted); procedure, shortened: as §1
SF-268 [2] = assay: Antitumor activity against human SF268 cells at 50 uM relative to control; format: functional
Procedure, shortened: (§2)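 Tested in the NCI three-cell-line one-dose primary anticancer prescreen. The read-out is growth as % of untreated control cells (100%) at 50 μM.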

MCF7 [3] = assay: Antitumor activity against human MCF7 cells at 50 uM relative to control; format: functional; procedure, shortened: as §2
NCI-H23 = assay: Antitumor activity against human NCI-H23 cells; format: functional; details: for TGI: read-out: Log TGI (converted); procedure, shortened: as §1
U-251 = assay: Antitumor activity against human U251 cells; format: functional; details: for CC50: read-out: Log LC50 (the source's name) (converted); for TGI: read-out: Log TGI (converted)
Procedure, shortened: (§3)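 NCI in vitro disease-oriented tumour cell line screen. Read-outs are IC50 (molar concentration giving 50% growth inhibition), TGI (molar concentration giving total inhibition of net growth) and LC50 (molar concentration giving 50% net cell death). The maximal concentration tested was 100 μM.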

A549 = assay: Antitumor activity against human A549 cells; format: functional; details: for CC50: read-out: Log LC50 (the source's name) (converted); for TGI: read-out: Log TGI (converted); procedure, shortened: as §1
SK-MEL-5 = assay: Antitumor activity against human SK-MEL-5 cells; format: functional; details: for CC50: read-out: Log LC50 (the source's name) (converted); for TGI: read-out: Log TGI (converted); procedure, shortened: as §1
[4] = Half life of hydrolysis in deuterated phosphate buffer at pD 7.8; details: deuterated phosphate buffer, pH 7.8
OVCAR-8 = assay: Antitumor activity against human OVCAR8 cells; format: functional; details: for TGI: read-out: Log TGI (converted); procedure, shortened: as §1
NCI-H460 [5] = assay: Antitumor activity against human NCI-H460 cells at 50 uM relative to control; format: functional; procedure, shortened: as §2
BT-549 = assay: Antitumor activity against human BT549 cells; format: functional; details: for CC50: read-out: Log LC50 (the source's name) (converted); for TGI: read-out: Log TGI (converted); procedure, shortened: as §1
SR = assay: Antitumor activity against human SR cells; format: functional; procedure, shortened: as §3
SNB-19 = assay: Antitumor activity against human SNB19 cells; format: functional; details: for TGI: read-out: Log TGI (converted); procedure, shortened: as §1
NCI [6] = assay: Antitumor activity against human NCI leukemia cell line panel; format: functional, cell-based; details: for CC50: read-out: LC50 (the source's name); procedure, shortened: as §1
NCI [7] = assay: Antitumor activity against human NCI renal cancer cell line panel; format: functional, cell-based; procedure, shortened: as §1
CAKI-1 = assay: Antitumor activity against human CAKI1 cells; format: functional; details: for CC50: read-out: Log LC50 (the source's name) (converted); for TGI: read-out: Log TGI (converted); procedure, shortened: as §1
COLO 205 = assay: Antitumor activity against human COLO 205 cells; format: functional; details: for CC50: read-out: Log LC50 (the source's name) (converted); for TGI: read-out: Log TGI (converted); procedure, shortened: as §1
HT-29 = assay: Antitumor activity against human HT29 cells; format: functional
Procedure, shortened: (§4)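 Tested in the NCI in vitro disease-oriented tumor cell screen, up to a top concentration of 100 µM. Read-outs: IC50 is the molar concentration giving 50% growth inhibition, TGI the concentration giving total growth inhibition, and LC50 the concentration giving 50% net cell death.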

MCF7 [8] = assay: Antitumor activity against human MCF7 cells at 100 uM relative to control; format: functional
Procedure, shortened: (§5)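 NCI three-cell-line one-dose primary anticancer prescreen at 100 µM. Growth is expressed as % of untreated control cells, with the control taken as 100%.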

SF-268 [9] = assay: Antitumor activity against human SF268 cells at 100 uM relative to control; format: functional; procedure, shortened: as §5
MOLT-4 = assay: Antitumor activity against human MOLT4 cells; format: functional; procedure, shortened: as §4
ACHN = assay: Antitumor activity against human ACHN cells; format: functional; procedure, shortened: as §4
NCI-H460 [10] = assay: Antitumor activity against human NCI-H460 cells at 100 uM relative to control; format: functional; procedure, shortened: as §5
CCRF-CEM = assay: Antitumor activity against human CCRF-CEM cells; format: functional; procedure, shortened: as §4
NCI-H522 = assay: Antitumor activity against human NCI-H522 cells; format: functional; procedure, shortened: as §4
NCI-H226 = assay: Antitumor activity against human NCI-H226 cells; format: functional; procedure, shortened: as §4
HCC 2998 = assay: Antitumor activity against human HCC2998 cells; format: functional; procedure, shortened: as §4
Malme-3M = assay: Antitumor activity against human MALME-3M cells; format: functional; procedure, shortened: as §4
A498 = assay: Antitumor activity against human A498 cells; format: functional; procedure, shortened: as §4
[11] = Antitumor activity against human NCI/ADR RES cells; format: functional; procedure, shortened: as §4
RXF 393 = assay: Antitumor activity against human RXF393 cells; format: functional; procedure, shortened: as §4
SN12C = assay: Antitumor activity against human SN12C cells; format: functional; procedure, shortened: as §4
[12] = read-out: Log LC50 (the source's name) (converted)

CN(/N=N/c1nc(OCc2ccccc2)c2nc[nH]c2n1)C(=O)Oc1ccc([N+](=O)[O-])cc1
GI50 (HOP-92): 7.24 µM | CC50 (HOP-92): > 50.1 µM | TGI (HOP-92): 26.3 µM | GI50 (SF-268 [1]): 9.33 µM | CC50 (SF-268 [1]): > 50.1 µM | TGI (SF-268 [1]): 29.5 µM | GI50 (OVCAR-5): 11.5 µM | CC50 (OVCAR-5): > 50.1 µM | TGI (OVCAR-5): > 50.1 µM | Activity (SF-268 [2]): 4% | Activity (MCF7 [3]): 1% | GI50 (NCI-H23): 8.51 µM | LC50 (50% net cell kill) (NCI-H23): 32.4 µM | TGI (NCI-H23): 16.2 µM | GI50 (U-251): 7.59 µM | CC50 (U-251): 31.6 µM | TGI (U-251): 15.1 µM | GI50 (A549): 12 µM | CC50 (A549): 50.1 µM | TGI (A549): 31.6 µM | GI50 (SK-MEL-5): 6.92 µM | CC50 (SK-MEL-5): 38.9 µM | TGI (SK-MEL-5): 16.2 µM | half-life [4]: 0.383 h | GI50 (OVCAR-8): 9.77 µM | LC50 (concentration giving 50% net cell death) (OVCAR-8): > 50.1 µM | TGI (OVCAR-8): 26.3 µM | Activity (NCI-H460 [5]): 0% | GI50 (BT-549): 7.41 µM | CC50 (BT-549): > 50.1 µM | TGI (BT-549): 20.4 µM | GI50 (SR): 26.3 µM | CC50 (SR; [12]): > 50.1 µM | TGI (SR; read-out: Log TGI (converted)): > 50.1 µM | GI50 (SNB-19): 9.55 µM | LC50 (SNB-19): > 50.1 µM | TGI (SNB-19): 28.2 µM | IC50 (NCI [6]): 14 µM | TGI (NCI [6]): 50 µM | CC50 (NCI [6]): 50 µM | IC50 (NCI [7]): 9 µM | TGI (NCI [7]): 25 µM | CC50 (NCI [7]; read-out: LC50 (the source's name)): 44 µM | GI50 (CAKI-1): 11 µM | CC50 (CAKI-1): > 50.1 µM | TGI (CAKI-1): 35.5 µM | GI50 (COLO 205): 10.2 µM | CC50 (COLO 205): > 50.1 µM | TGI (COLO 205): 29.5 µM

CN(/N=N/c1nc(OCc2ccccc2)c2nc[nH]c2n1)C(=O)N(C)/N=N/c1nc(OCc2ccccc2)c2nc[nH]c2n1
GI50 (HOP-92): 30.2 µM | CC50 (HOP-92): > 100 µM | TGI (HOP-92): > 100 µM | GI50 (HT-29): 60.3 µM | CC50 (HT-29; [12]): > 100 µM | TGI (HT-29; read-out: Log TGI (converted)): > 100 µM | GI50 (SF-268 [1]): 47.9 µM | CC50 (SF-268 [1]): > 100 µM | TGI (SF-268 [1]): > 100 µM | Activity (MCF7 [8]): 74% | Activity (SF-268 [9]): 46% | GI50 (OVCAR-5): 63.1 µM | CC50 (OVCAR-5): > 100 µM | TGI (OVCAR-5): > 100 µM | GI50 (MOLT-4): 53.7 µM | CC50 (MOLT-4; [12]): > 100 µM | TGI (MOLT-4; read-out: Log TGI (converted)): > 100 µM | GI50 (NCI-H23): 34.7 µM | LC50 (50% net cell kill) (NCI-H23): > 100 µM | TGI (NCI-H23): > 100 µM | GI50 (U-251): 50.1 µM | CC50 (U-251): > 100 µM | TGI (U-251): > 100 µM | CC50 (A549): > 100 µM | TGI (A549): > 100 µM | GI50 (SK-MEL-5): 20.9 µM | CC50 (SK-MEL-5): > 100 µM | TGI (SK-MEL-5): 61.7 µM | half-life [4]: 7.17 h | GI50 (ACHN): 31.6 µM | CC50 (ACHN; [12]): > 100 µM | TGI (ACHN; read-out: Log TGI (converted)): > 100 µM | GI50 (OVCAR-8): 51.3 µM | LC50 (concentration giving 50% net cell death) (OVCAR-8): > 100 µM | TGI (OVCAR-8): > 100 µM | Activity (NCI-H460 [10]): 58% | GI50 (BT-549): 36.3 µM | CC50 (BT-549): > 100 µM | TGI (BT-549): > 100 µM | GI50 (CCRF-CEM): 50.1 µM | CC50 (CCRF-CEM; [12]): > 100 µM | TGI (CCRF-CEM; read-out: Log TGI (converted)): > 100 µM | GI50 (NCI-H522): 39.8 µM | CC50 (NCI-H522; [12]): > 100 µM | TGI (NCI-H522; read-out: Log TGI (converted)): > 100 µM | GI50 (NCI-H226): 38.9 µM | CC50 (NCI-H226; [12]): > 100 µM | TGI (NCI-H226; read-out: Log TGI (converted)): > 100 µM | GI50 (HCC 2998): 19.5 µM | CC50 (HCC 2998; [12]): > 100 µM | TGI (HCC 2998; read-out: Log TGI (converted)): 81.3 µM | GI50 (SNB-19): > 100 µM | LC50 (SNB-19): > 100 µM | TGI (SNB-19): > 100 µM | GI50 (Malme-3M): 40.7 µM | CC50 (Malme-3M; [12]): > 100 µM | TGI (Malme-3M; read-out: Log TGI (converted)): > 100 µM | GI50 (A498): 19.5 µM | CC50 (A498; [12]): > 100 µM | TGI (A498; read-out: Log TGI (converted)): 53.7 µM | GI50 [11]: 46.8 µM | CC50 [11, 12]: > 100 µM | TGI ([11]; read-out: Log TGI (converted)): > 100 µM | GI50 (RXF 393): 79.4 µM | CC50 (RXF 393; [12]): > 100 µM | TGI (RXF 393; read-out: Log TGI (converted)): > 100 µM | IC50 (NCI [6]): 55 µM | TGI (NCI [6]): > 100 µM | CC50 (NCI [6]): > 100 µM | IC50 (NCI [7]): 36 µM | TGI (NCI [7]): 87 µM | GI50 (CAKI-1): 17 µM | CC50 (CAKI-1): > 100 µM | TGI (CAKI-1): 63.1 µM | GI50 (SN12C): 56.2 µM | CC50 (SN12C; [12]): > 100 µM | TGI (SN12C; read-out: Log TGI (converted)): > 100 µM | GI50 (COLO 205): 37.2 µM | CC50 (COLO 205): > 100 µM | TGI (COLO 205): > 100 µM
